STAT3 blocker: STAT3 signaling inhibition; U3A cells, IL-6 STAT3-luciferase reporter, luminescence; host cell line lacks STAT1; inhibition, % at 5.5 µM; hit rate 0.89% among 190,000; AID 862;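 active = inhibition above the mean inhibition across all screened compounds plus 3 SD, cut at about 44% in these data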;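 note: 0% = DMSO only wells and 100% = 100 µM nifuroxazide control wells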
FLuc inhib CS: Photinus pyralis luciferase inhibition counter-screen; hit rate 1.5% among 200,000; inhibition, % at 10 µM; ATPLite firefly luciferase biochemical luminescence, 10 min;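 active = inhibition above about 50% when tested at 10 µM, limit read from the data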
Target sequence (P08659 whole entry, looked up): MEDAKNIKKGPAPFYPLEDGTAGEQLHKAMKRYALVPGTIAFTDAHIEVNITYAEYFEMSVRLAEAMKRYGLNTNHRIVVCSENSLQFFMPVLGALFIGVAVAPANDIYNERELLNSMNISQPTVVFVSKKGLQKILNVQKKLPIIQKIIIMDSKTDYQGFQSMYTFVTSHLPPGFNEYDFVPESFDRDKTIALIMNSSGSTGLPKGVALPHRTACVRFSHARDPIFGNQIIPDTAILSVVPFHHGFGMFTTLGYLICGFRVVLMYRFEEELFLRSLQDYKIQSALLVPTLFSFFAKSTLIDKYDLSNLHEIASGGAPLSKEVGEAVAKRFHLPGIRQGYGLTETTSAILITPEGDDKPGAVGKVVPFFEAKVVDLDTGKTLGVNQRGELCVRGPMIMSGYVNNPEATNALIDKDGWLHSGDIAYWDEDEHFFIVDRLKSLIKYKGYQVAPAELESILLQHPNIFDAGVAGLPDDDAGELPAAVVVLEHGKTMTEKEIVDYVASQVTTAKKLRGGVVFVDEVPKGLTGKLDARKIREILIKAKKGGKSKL
PPC-1+TRAIL kill: PPC-1 cancer cell killing with TRAIL present | PPC-1 cells + TRAIL, ATPLite viability luminescence | cell killing (% activity), % at 4 µM or 5 µM | hit rate 0.41% among 220,000 | AID 1443;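 active = cell killing above 50% in the first pass at 4 µM, then a duplicate retest at 5 µM averaging 50% or more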;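 note: plate controls were cells with TRAIL plus DMSO for no effect and medium-only wells lacking cells for full effect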
TRAIL sens C8: caspase-8 TRAIL sensitization; NB7+C8 cells + TRAIL, ATPlite viability luminescence; inhibition (viability loss, TRAIL sensitization), % at 10 µM; hit rate 1% among 360,000;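 active = compounds causing at least 50% loss of cell viability in the single-dose screen, relative to plate controls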
HSP90 inh: HSP90 refolding inhibition in rabbit reticulocyte lysate | luciferase refolding luminescence, 3 h | inhibition, % at 5.6 µM | hit rate 0.91% among 290,000 | AID 1789;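 active = inhibition above the screen-wide mean plus 3 SD, computed separately per campaign, cut at about 16% in these data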;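 note: 0% = DMSO wells and 100% = 60 µM geldanamycin wells; inhibitors lower the luminescence because luciferase stays unfolded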
FLuc act counter: firefly luciferase counter-screen for stimulation assays | P08659 | ATPlite luciferase biochemical, luminescence, 10 min; 0 = ATP-free wells, 1 = DMSO control | activation factor at 10 µM | 200,000 tested, under 10 active;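 active = luciferase activation factor, scaled between plate controls, of at least 2 with compound at 10 µM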
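Material: Luciferase/luciferin reagent mix; Doses: test compounds dosed from 2 mM stocks in 100% DMSO; Schedule: 10 min incubation after luciferase reagent addition, room temperature; Measured by: luminescence from luciferase reaction; Read-out: luminescence gain marking luciferase activators.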
HSP90 confirm: HSP90 inhibition, confirmation assay. AID 1846. inhibition, % at 5.9 µM. rabbit reticulocyte lysate, luciferase refolding luminescence, 3 h. hit rate 64% among 2,300. shares compounds with HSP90 inh; in the data active = inhibition above about 18%;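 note: 0% = vehicle wells and 100% = reference inhibitor wells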
luciferase ctr: counter-screen for HSP90 inhibitors: inhibitors of firefly luciferase | purified native firefly luciferase, luminescence | AID 1847 | shares compounds with HSP90 inh | inhibition, % at 5.9 µM | hit rate 48% among 2,300;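 active = inhibition above the mean inhibition of all tested sample wells plus 3 SD, cut at about 10% in these data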;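 note: 0% = DMSO with luciferase and 100% = wells lacking luciferase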
An asterisk follows results filed as active; / = no result given. Shown are actives, neighbours in structure and some others; about 2.2% of the full set was active somewhere.

SMILES | STAT3 blocker | FLuc inhib CS | PPC-1+TRAIL kill | TRAIL sens C8 | HSP90 inh | FLuc act counter | HSP90 confirm | luciferase ctr
Cc1cc(C(=O)N/N=C2\CCCC(=O)C2)c(C)n1-c1ccccc1 | -7 | -5 | 17 | 1 | 31* | 1 | -5 | -18
C=CCOc1ccccc1CNc1ccc2c(c1)OCCO2 | 70* | 74* | 39 | 59* | 67* | 0.3 | 73* | 69*
NC(=S)N/N=C/c1ccc(C23CC4CC(CC(C4)C2)C3)cc1 | / | / | / | / | 24* | / | 8 | -32
Cc1cc(-c2csc(NC(=O)c3ccc(S(=O)(=O)N(C)C)cc3)n2)c(C)n1-c1ccccc1 | 12 | -3 | 11 | -3 | 22* | 1 | 41* | -2
Cc1c(Cl)sn(-c2ccc(Cl)cc2)c1=O | 7 | 20 | 43 | -2 | -1 | 0.8 | / | /
Cc1nc(N)sc1-c1csc(N(C)c2ccc(O)cc2)n1 | 0 | 20 | 9 | -6 | 27* | 0.8 | -10 | -21
Cc1[nH]c(-c2ccco2)nc1C(=O)O | 3 | -12 | 7 | -19 | 18* | 1.1 | 0 | -3
COc1cccc(OCc2cc(/C=N/Nc3ccc(C(=O)O)cc3)ccc2OC)c1 | / | / | -15 | 0 | 55* | / | 66* | 56*
COc1ccc2c(c1OC)C(=O)N1c3ccccc3C(=O)N(c3ccc(F)cc3)C21 (stereo unspecified) | 8 | -7 | 11 | 29 | -2 | 1.1 | / | /
CC(C)(C)NC(=O)NC(=O)Cn1ccsc1=N | 9 | -2 | 25 | -4 | 1 | 1 | / | /
COCc1cc(=O)[nH]c(SCCS(=O)(=O)c2ccc(Cl)cc2Cl)n1 | / | / | 11 | -19 | 3 | / | / | /
COc1ccc(C(=O)Nc2sc3c(c2C(=O)O)CC(C)(C)OC3)cc1 | 3 | 11 | 24 | 22 | -4 | 0.9 | / | /
COc1ccc2[nH]c(C(=O)Nc3cccc(C)n3)cc2c1 | / | / | 43 | 55* | 23* | / | 30* | 19*
O=C(CN1C(=O)c2ccccc2S1(=O)=O)c1ccccc1Cl | / | / | / | 46 | 53* | / | 76* | -15
Cc1sc2nc3c4ccccc4c(NCc4ccco4)nn3c(=O)c2c1C | 0 | 3 | 25 | 8 | 79* | 1 | 6 | -17
O=C(Nc1ccccc1)c1ccc(-c2ccccc2)s1 | -2 | 24 | 33 | 11 | 3 | 0.8 | / | /
COc1ccccc1C(=O)NC(=S)Nc1cccnc1Cl | / | / | / | 35 | 55* | / | 23* | 12*
CCOc1ccc2c(c1)c(N=Nc1cccc(C(=O)O)c1)c(O)n2C | -19 | 2 | 1 | 1 | 27* | 1 | 30* | 6
CCCc1ccc(OCc2ccc(C(=O)N3CCSCC3)o2)cc1 | / | / | / | -8 | 52* | / | 55* | 8
Cc1ccc(C(O)(C(=O)NN(C(=O)c2ccccc2)c2ccccc2)c2ccc(C)cc2)cc1 | -6 | 0 | 5 | -7 | 0 | 1 | / | /
CCN(CC)CCN(C(=O)c1ccc(Br)s1)c1nc2cc3c(cc2s1)OCCO3 | 14 | -5 | 7 | -13 | 51* | 1.1 | -3 | -17
CCOC(=O)C1=CN(Cc2ccco2)S(=O)(=O)N(CC)C1c1ccc(C(F)(F)F)cc1 (stereo unspecified) | / | / | / | 8 | / | / | / | /
C=CCN=C1NN=C(c2ccc3c(c2)OCCO3)CS1 | 89* | 94* | 31 | 35 | 47* | 0.1 | 83* | 79*
COc1ccc(C(=O)Nc2ccc3ccccc3c2)c(OC)c1 | / | / | / | 30 | 24* | / | 20* | 9.8*
CCOC(=O)c1nn(-c2ccc(F)cc2)c2c1CC/C2=C/c1ccccc1 | -2 | -8 | 24 | 0 | -4 | 1.1 | / | /
SMILES | STAT3 blocker | FLuc inhib CS | PPC-1+TRAIL kill | TRAIL sens C8 | HSP90 inh | FLuc act counter | HSP90 confirm | luciferase ctr
CC(C)CC(=O)N1CC(=O)Nc2ccc(F)cc2C1c1ccccc1 (stereo unspecified) | / | / | / | -15 | 39* | / | -6 | -10
COc1cccc(CC(NC(C)=O)C(=O)NC2CCN(S(=O)(=O)c3ccc4ccccc4c3)CC2)c1 (stereo unspecified) | 3 | -9 | 7 | -19 | 4 | 1.1 | / | /
CC(O)CNCCCCOc1ccc(OCc2ccccc2)cc1 (stereo unspecified) | 4 | 2 | 17 | 15 | -1 | 1 | / | /
C/C(=N\Nc1nc(C(=O)O)cs1)c1ccccc1 | -7 | 3 | 2 | / | 29* | 1 | -5 | -7
c1ccc(-c2nnc(-c3ccccn3)nc2NC2CCCCC2)cc1 | 7 | 0 | 2 | 11 | 22* | 1 | 16* | -12
CN(C(=O)CSc1nc(-c2ccccc2)cn1N)C(c1ccccc1)c1ccccc1 | -3 | -6 | -3 | 5 | 18* | 1.1 | -1 | -6
O=C(O)c1ccc2nc(-c3ccccc3)c(-c3ccccc3)nc2c1 | -7 | -2 | 4 | 10 | 42* | 1 | 51* | 37*
CCCCc1ccc(-c2ccc(Br)cc2O)nc1 | 26 | 42 | 28 | 22 | 2 | 0.6 | / | /
CCCCNC(=S)NNC(=O)c1cc(-c2cccnc2)nc2ccccc12 | / | / | / | 8 | -1 | / | / | /
COc1ccc(C(=O)NCC(c2ccccc2)N2CCCC2)cc1S(=O)(=O)N1CCOCC1 (stereo unspecified) | / | / | / | -11 | / | / | / | /
O=C(NC1CCCCC1)C1CCN(C(=O)c2ccccc2Cl)CC1 | / | / | / | 4 | -1 | / | / | /
NNC(=O)CNC(c1ccccc1)c1cc(Br)ccc1N (stereo unspecified) | / | / | 12 | 1 | 58* | / | -2 | -5
O=C(COC(=O)c1n[nH]c2ccccc12)Nc1cccc(S(=O)(=O)N2CCOCC2)c1 | 14 | -5 | 20 | -7 | 2 | 1.1 | / | /
COC(=O)CCn1c(C)cc(C(=O)COc2ccccc2C(N)=O)c1C | 43 | 8 | 16 | 48 | -3 | 0.9 | / | /
O=C(c1ccco1)N1CCN(C(=O)c2ccccc2NS(=O)(=O)c2ccc(F)cc2)CC1 | -4 | -3 | 0 | 1 | 4 | 1 | / | /

Screening data from PubChem.
